Tests used:
[1] = melting temperature; fluorescence melt of hairpins on a sequencing array, two-state fit, raised by 9.35 °C to match UV melts; conditions: sodium 0.088 M
Method in brief: (§1)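 In 50 mM Na-HEPES pH 8.0 containing 25 mM NaCl, hairpins from the library on a sequenced MiSeq flow cell were imaged for Cy3 fluorescence at 2.5 °C steps up to 60 °C, with Cy3 and quencher oligos annealed. After normalisation to pre-quench Cy3 and to control constructs, two-state fits with bootstrapping gave melting temperature and folding enthalpy. Four replicates were combined by inverse-variance weighting, and fitted temperatures were shifted up by 9.35 °C to match UV melts.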

[2] = folding enthalpy; higher = less favourable; fluorescence melt of hairpins on a sequencing array, two-state fit; conditions: sodium 0.088 M
Method in brief: as §1

Sequence | Tm [1] | folding enthalpy [2]
GGCCATGGAAACGTGGTC (.(((.(....).))).) | 45.2 °C | -33.2 kcal/mol
GGCCCACCGAAAGGTGCC (((..(((....)))))) | 34.2 °C | -9.96 kcal/mol
GGCCCACGAAAGTGAGCC (((.(((....))).))) | 60.8 °C | -40.6 kcal/mol
GGCCCACGAAAGTGCGCC (((.(((....))).))) | 55.8 °C | -42.5 kcal/mol
GGCCCCGAAAGGGAGCC ((((((....))).))) | 68.4 °C | -31.6 kcal/mol
GGCCCCGAAAGGGGAGCC ((((((....)))..))) | 59.1 °C | -12.8 kcal/mol
GGCCCCGAAAGGGTAGCC ((((((....)))..))) | 60.1 °C | -23.7 kcal/mol
GGCCCCGAAAGGGTTGCC ((((((....)))..))) | 55.3 °C | -16.3 kcal/mol
GGCCCCTCGAAAGAGGCC (((..(((....)))))) | 43.8 °C | -15.6 kcal/mol
GGCCCGACGAAAGTCGCC (((..(((....)))))) | 35.2 °C | -8.24 kcal/mol
GGCCCGGGAAACCGGGTC (.(((((....))))).) | 67.3 °C | -28.9 kcal/mol
GGCCCTCCGAAAGGAGCC (((..(((....)))))) | 38.4 °C | -10.6 kcal/mol
GGCCCTGGAAACAGAGCC (((.(((....))).))) | 48.7 °C | -41.2 kcal/mol
GGCCCTGGAAACAGGGTC (.(((((....))))).) | 58.9 °C | -36 kcal/mol
GGCCCTGGAAACGGGGCC (((((.(....).))))) | 67.5 °C | -31.4 kcal/mol
GGCCGACGAAAGTCTGCC (((.(((....))).))) | 56.2 °C | -51.3 kcal/mol
GGCCGAGGAAACCCGACC ((.((.(....).)).)) | 34 °C | -24.9 kcal/mol
GGCCGATCGAAAGATGCC (((..(((....)))))) | 38.9 °C | -25.1 kcal/mol
GGCCGCGAAAGCGCTGCC ((((((....)))..))) | 56.5 °C | -18.6 kcal/mol
GGCCGCGAAAGCGGAGCC ((((((....)))..))) | 53.9 °C | -13.4 kcal/mol
GGCCGCGAAAGCGTTGCC ((((((....)))..))) | 56 °C | -16.8 kcal/mol
GGCCGCGGAAACGCGACC ((.((((....)))).)) | 63.3 °C | -19.7 kcal/mol
GGCCGGACGAAAGTCGCC (((..(((....)))))) | 50 °C | -21.5 kcal/mol

Sequence | Tm [1] | folding enthalpy [2]
GGCCGGGGAAACCCGGTC (.(((((....))))).) | 67.9 °C | -24.6 kcal/mol
GGCCGTCGAAAGACGCC (((.(((....)))))) | 62.8 °C | -17.2 kcal/mol
GGCCGTGGAAACATGGCC ((((.((....)).)))) | 61.8 °C | -44.6 kcal/mol
GGCCGTGGAAACGCGGTC (.(((.(....).))).) | 52.5 °C | -30.3 kcal/mol
GGCCGTGGAAACGTGGCC ((((..(....)..)))) | 55.5 °C | -39.9 kcal/mol
GGCCGTTCGAAAGAAGCC (((..(((....)))))) | 27.6 °C | -13.8 kcal/mol
GGCCTAGCGAAAGCTGCC (((..(((....)))))) | 47.1 °C | -20.4 kcal/mol
GGCCTCCGAAAGGACGCC (((.(((....))).))) | 53.6 °C | -37.2 kcal/mol
GGCCTCGAAAGAGAAGCC ((((((....)))..))) | 47.9 °C | -26 kcal/mol
GGCCTCGAAAGAGCGCC ((((((....))).))) | 56.7 °C | -21.8 kcal/mol
GGCCTCGAAAGAGCGGCC ((((((....)))..))) | 51.8 °C | -29.1 kcal/mol
GGCCTCGAAAGAGCTGCC ((((((....)))..))) | 45 °C | -24 kcal/mol
GGCCTCGAAAGAGGTGCC ((((((....)))..))) | 47.6 °C | -13.2 kcal/mol
GGCCTCGAAAGAGTGCC ((((((....))).))) | 58.2 °C | -37.7 kcal/mol
GGCCTCGGAAACGAGACC ((.((((....)))).)) | 52.2 °C | -31.3 kcal/mol
GGCCTGCGAAAGCAAGCC (((.(((....))).))) | 58.5 °C | -30.1 kcal/mol
GGCCTGGGAAACCAAGCC (((.(((....))).))) | 45.4 °C | -30.1 kcal/mol
GGCCTGTCGAAAGACGCC (((..(((....)))))) | 45.2 °C | -18.8 kcal/mol
GGCCTTCGAAAGAAAGCC (((.(((....))).))) | 45.7 °C | -31 kcal/mol
GGCCTTCGAAAGAATGCC (((.(((....))).))) | 48.3 °C | -33.1 kcal/mol
GGCCTTGAAAAAGGCC ((((((....)))))) | 68.4 °C | -39.9 kcal/mol
GGCCTTGGAAACAGGGCC ((((.((....)).)))) | 57.1 °C | -46 kcal/mol
GGCCTTGGAAACGAGGCC (((((.(....).))))) | 59.4 °C | -50.7 kcal/mol

Sequence | Tm [1] | folding enthalpy [2]
GGCGAAACGAAAGTTGCC (((..(((....)))))) | 49.5 °C | -25.5 kcal/mol
GGCGACGAAAGTCCCGCC ((((((....)))..))) | 54.8 °C | -19.5 kcal/mol
GGCGACGAAAGTCTGGCC ((((((....)))..))) | 53.7 °C | -23.3 kcal/mol
GGCGACGAAAGTCTTGCC ((((((....)))..))) | 48.9 °C | -19.3 kcal/mol
GGCGACGGAAACGTCGTC (.(((((....))))).) | 67.9 °C | -26.5 kcal/mol
GGCGAGCGAAAGCTGGCC (((.(((....))).))) | 68 °C | -34.6 kcal/mol
GGCGATACGAAAGTAGCC (((..(((....)))))) | 49.5 °C | -23.3 kcal/mol
GGCGATCGAAAGATGCC (((.(((....)))))) | 55 °C | -37.8 kcal/mol
GGCGATGGAAACATCGTC (.(((((....))))).) | 56.5 °C | -45.8 kcal/mol
GGCGCAGCGAAAGCTGCC (((..(((....)))))) | 52.6 °C | -6.91 kcal/mol
GGCGCAGGAAACCGCACC ((.((.(....).)).)) | 39 °C | -27.5 kcal/mol
GGCGCCCCGAAAGGGGCC (((..(((....)))))) | 58.6 °C | -7.09 kcal/mol
GGCGCCGAAAGGCAAGCC ((((((....)))..))) | 63.8 °C | -21.7 kcal/mol
GGCGCCGAAAGGCCGGCC ((((((....)))..))) | 58.7 °C | -17.2 kcal/mol
GGCGCCGAAAGGCGGGCC ((((((....)))..))) | 60.4 °C | -9.79 kcal/mol
GGCGCGGGAAACCGCACC ((.((((....)))).)) | 61.7 °C | -22.4 kcal/mol
GGCGCTCGAAAGAGGCC (((.(((....)))))) | 57.5 °C | -40.1 kcal/mol
GGCGCTGGAAACGGTGCC (((.(.(....).).))) | 52.7 °C | -31.2 kcal/mol
GGCGGATCGAAAGATGCC (((..(((....)))))) | 46.1 °C | -22.7 kcal/mol
GGCGGCGAAAGCCAAGCC ((((((....)))..))) | 63.9 °C | -25.5 kcal/mol
GGCGGCGAAAGCCTGGCC ((((((....)))..))) | 61.8 °C | -19.9 kcal/mol
GGCGGCGGAAACACCGCC (((((.(....).))))) | 65.2 °C | -21.9 kcal/mol
